# Only some compounds are listed: those with a hit (about 1.4% of all), similar ones and a draw of the others.
# DDE Tn6 FP inh – DD(E)-Tn6 binding inhibition, primary FP screen; AID 720509; hit rate 0.21% among 370,000; P02675; inhibition, % at 8.3 µM; Fibrin DD(E) TRITC-Tn6 fluorescence polarization displacement;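 active = inhibition above a per-campaign cutoff: mean of compounds within control limits plus 3 SD, cut at about 15% in these data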;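 also: 0% = median of all compound wells on the plate and 100% = blocking peptide control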
# Target sequence (P02675 whole entry, looked up): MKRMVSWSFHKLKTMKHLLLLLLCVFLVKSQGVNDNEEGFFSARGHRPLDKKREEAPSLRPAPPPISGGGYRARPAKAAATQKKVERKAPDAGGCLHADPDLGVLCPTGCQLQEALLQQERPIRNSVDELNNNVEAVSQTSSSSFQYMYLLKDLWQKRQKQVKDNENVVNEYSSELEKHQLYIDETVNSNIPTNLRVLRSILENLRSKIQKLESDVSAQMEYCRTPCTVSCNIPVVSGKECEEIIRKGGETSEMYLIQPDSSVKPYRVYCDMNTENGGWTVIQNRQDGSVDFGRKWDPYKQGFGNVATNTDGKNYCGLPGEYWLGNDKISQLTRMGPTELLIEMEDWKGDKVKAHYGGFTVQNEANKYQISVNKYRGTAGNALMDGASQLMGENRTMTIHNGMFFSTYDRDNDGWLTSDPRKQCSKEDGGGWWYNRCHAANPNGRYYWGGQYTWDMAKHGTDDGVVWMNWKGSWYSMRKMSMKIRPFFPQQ
# RTF Ca sens act – increases calcium sensitivity of human cardiac regulated thin filaments | IANBD-labeled TnC RTF fluorescence at EC20 calcium; 0% EC20 calcium, 100% full calcium | hit rate 0.24% among 340,000 | AID 493008 | activation, % at 7.2 µM;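 active = activation above the mean over all tested compounds plus 3 SD, cut at about 30% in these data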;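 also: rise in fluorescence read as greater calcium sensitivity of cardiac thin filaments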
# CRFBP-R2 block – CRF-BP/CRF-R2 complex antagonism; HEK293 CRF-R2/CRF-BP, CRF-induced calcium fluorescence; inhibition, % at 11.8 µM; hit rate 0.59% among 350,000; AID 588475;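 active = inhibition of the ligand-induced calcium signal above about 50% at the single tested concentration, limit read from the data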
# Tn7 DDE FP – inhibitors of Tn7 peptide binding to human fibrin DD(E); P02675; FP displacement of FITC-Tn7 peptide from fibrin DD(E); 0% = median of compound wells per plate; inhibition, % at 8.3 µM; hit rate 0.13% among 370,000; AID 720508;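 active = inhibition above the mean of compounds falling within the control limits plus 3 SD of them, cut at about 14% in these data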;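 also: 0% = plate median of compound wells and 100% = 10 µM Aha-Tn7 peptide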
#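 System: human fibrin DD(E); quantity: Fibrin-DD(E) at 2 µM final; also added: fluorescent Tn7 probe at 0.1 µM; compound dosing: single nominal test concentration of 8.3 µM per compound; schedule: 10 min preincubation, 3 h with tracer, room temperature; detection: fluorescence polarization of the labelled Tn7 tracer; repeats: one replicate per compound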
# RTF Ca sens inh – cardiac RTF calcium desensitization. AID 493244. IANBD-labeled cardiac RTF, Ca2+ fluorescence. hit rate 0.12% among 340,000. inhibition, % at 7.15 µM;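 active = inhibition above the mean inhibition of all tested compounds plus 3 SD, cut at about 17% in these data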;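 also: assay run at fixed EC70 calcium of 1.6 mM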
# CRFR2-BP ag – agonists of human CRF-binding protein/CRF-R2 receptor complex; HEK293 CRF-R2/CRF-BP, calcium dye fluorescence (FLIPR); percent of saturating CRF peptide response; activation, % at 13.2 µM; hit rate 0.46% among 350,000; AID 588473;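 active = activation of at least 50%, plus an integration ratio under a set limit after plate pattern correction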;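 also: plate controls were neutral control wells without compound for no effect and CRF at EC100 for full effect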
# * marks the source's active call; other numbers are inactive results; nt = no result given.
SMILES,DDE Tn6 FP inh,RTF Ca sens act,CRFBP-R2 block,Tn7 DDE FP,RTF Ca sens inh,CRFR2-BP ag
CCOC(=O)c1cc2ccccc2n1CCN(CC)CC,5.5,4.5,-9.0,-4.9,-1.3,74.3*
COc1ccc(C(=O)Nn2c(SCC(=O)NC3CCCCC3)nc3ccccc3c2=O)cc1,0.9,6.0,75.5*,0.7,-1.2,8.2
CCOC(=O)[C@]12CCCCC/C=C\1N(CCc1ccc(Cl)cc1)C(=O)[C@H]2CC(=O)NCC12CC3CC(CC(C3)C1)C2,7.3,nt,nt,7.2,nt,nt
N#CCC(=O)Nc1ccc(C(=O)OCC(=O)NNC(=O)c2ccc(Cl)cc2)cc1,0.0,-2.4,2.8,8.6,6.3,1.8
Cc1cc(C)c(NC(=O)c2ccc(CNS(=O)(=O)c3cc(C(F)(F)F)ccc3Cl)cc2)c(C)c1,-1.6,-4.2,58.7*,0.9,-0.4,2.7
O=C1CC(Nc2cc(=O)[nH]c(=O)[nH]2)C(=O)N1c1ccccc1Cl (stereo not given),5.5,-1.7,82.3*,3.4,-1.4,2.4
O=C1Nc2ccccc2-c2nnnn2C1N1CCC(Cc2ccccc2)CC1 (stereo not given),1.6,nt,nt,-0.8,nt,nt
Cc1ccc(C(=O)Nc2ccccc2SCC2CSc3nc4ccccc4c(=O)n32)cc1 (stereo not given),1.7,-1.8,11.6,-2.9,-10.5,1.2
O=C(Nc1cnc2ccccn2c1=O)c1ccc(Cl)cc1Cl,-0.8,3.9,4.2,-4.3,-10.5,1.7
C=CCN1[C@@H](C)[C@H](c2ccccc2)Oc2cccc(N3CCCC(C)C3)c2S1(=O)=O (stereo not given in full),1.6,nt,nt,2.5,nt,nt
N#C/C(=C/c1ccc(N2CCOCC2)o1)C(=O)Nc1ccccc1,-2.5,132.2*,-98.7,-60.3,-177.5,149.2*
COc1ccccc1N=C1NC(=O)/C(=C/c2ccc(N(C)C)cc2)S1,-9.8,47.5*,-86.0,-31.9,-87.5,79.4*
O=C(C1CCCN(S(=O)(=O)c2cccc3cccnc23)C1)N1CCN(c2ccc(F)cc2)CC1 (stereo not given),-0.1,8.7,79.0*,-0.6,-1.1,-0.8
CCc1ccc(-c2nc(CN3CCC(C(=O)N4CCN(c5ccccc5)CC4)CC3)c(C)o2)cc1,-5.0,3.3,-358.8,-5.2,-9.3,312.7*
O=C(CCl)Nc1ccccc1Sc1ccc(Cl)cc1,4.8,9.1,67.4*,-5.3,-6.0,1.0
O=C(CCSc1ccc(Br)cc1)Nc1cccnc1,-0.1,0.0,110.2*,4.5,6.3,-1.0
CC(C)C[C@H](NC1(C(=O)NC2CCCCC2)CCCCC1)C(=O)NCCc1c[nH]c2ccccc12,-5.5,nt,nt,-0.4,nt,nt
COC(=O)[C@]12C[C@H](CC(=O)NCc3ccccc3)C(=O)N(Cc3cccc4ccccc34)C1=C[C@H](C1CCCC1)O[C@@H]2C,-2.5,nt,nt,-6.7,nt,nt
Cc1cc(C(=O)COc2ccc([N+](=O)[O-])cc2)c(C)n1C1CC1,-4.5,-6.5,-9.9,-2.5,-2.7,-1.3
O=[N+]([O-])c1ccc(NC(=S)NCCc2ccc(F)cc2)cc1,-11.1,0.5,53.9*,-8.1,-5.5,28.8
COc1cc2c3nnc(-c4ccc(F)cc4)c-3cn(Cc3ccc(C)cc3)c2cc1OC,5.1,41.3*,-7.2,-0.9,-54.1,0.1
Cc1ccc(NS(=O)(=O)c2ccc(C(=O)N3CC(C)CC(C)C3)cc2)cc1 (stereo not given),-1.4,-7.7,-50.5,-4.3,-16.1,117.2*
Clc1ccc(-n2cc(COCc3ccccc3)nn2)cc1,-0.9,1.5,63.3*,-0.8,13.1,-4.0
CCN1C(=O)c2cccc3c(S(=O)(=O)NCc4ccccc4)ccc1c23,1.8,-5.6,5.9,-7.3,1.6,-1.6
CC(C)CC(=O)/C=C/n1c(=S)oc2ccccc21,6.1,2.0,2.6,-5.9,0.6,-1.4
SMILES,DDE Tn6 FP inh,RTF Ca sens act,CRFBP-R2 block,Tn7 DDE FP,RTF Ca sens inh,CRFR2-BP ag
CC(C)N1CCc2c(sc(NC(=S)NC(=O)c3ccccc3)c2C#N)C1,-2.5,6.8,-31.2,-13.6,-22.6,55.0*
O=C(NCCOc1ccccc1F)c1ccccc1SCc1ccc(F)cc1,3.1,6.7,63.5*,-0.8,-7.2,-3.1
CC(NC(=O)Nc1ccc(Cl)cc1)c1ccc2c(c1)OCO2 (stereo not given),8.4,-1.2,0.1,2.9,-0.5,-1.0
O=C(O)c1ccccc1C(=O)Nc1ccc(Oc2ccc3ccccc3c2)cc1,-0.5,0.8,-12.2,0.0,5.3,-2.2
O=C(NCc1ccccc1)c1ccc2c(=O)[nH]c3c(C(=O)NCC4CCCO4)sc(=S)n3c2c1 (stereo not given),-8.1,0.2,27.0,0.1,5.0,-4.5
CCN(CC)c1ccc2cc(-c3nc(-c4cc5ccccc5oc4=O)cs3)c(=O)oc2c1,3.9,95.1*,-128.8,-1.9,-186.0,194.9*
O=C(O)c1ccccc1C(=O)Nc1ccc(Oc2cccc3ccccc23)cc1,5.9,7.3,20.5,2.5,-0.6,126.2*
O=C(Nc1ccccn1)c1ccc(C(=O)c2ccccc2)cc1,0.4,-0.2,55.3*,-4.8,0.8,0.8
CCC(C)C(CO)NCCCn1cnc2c(OC)ncnc21 (stereo not given),-0.2,nt,-3.2,6.7,nt,0.4
Cc1ccc(S(=O)(=O)Oc2ccc(C(c3c(C)[nH][nH]c3=O)c3c(C)[nH][nH]c3=O)cc2)cc1,nt,-8.1,-159.9,nt,3.0,125.5*
CCCS(=O)(=O)NC(=O)C1(C)CCN(C(=O)c2ccc3c(c2)OCO3)C1 (stereo not given),8.3,nt,nt,-0.7,nt,nt
COc1ccc(OC)c(C(=O)Cn2cnc3ccccc3c2=O)c1,2.8,-1.5,-6.2,-4.8,1.8,0.4
O=C(CCCl)NC1CCCCN(Cc2ccc(OC(F)(F)F)cc2)C1=O (stereo not given),2.2,nt,nt,-0.8,nt,nt
NS(=O)(=O)c1ccc(-c2ccc(/C=N/Nc3ccc(C(=O)O)cc3)o2)cc1,0.8,-1.9,15.2,-3.8,0.2,2.1
COCCNC(=S)N1CCc2cc(OC)c(OC)cc2C1COc1cc(C)cc(C)c1 (stereo not given),8.9,4.3,86.4*,-2.6,-14.3,0.4
CN1CCCC(CC2c3ccccc3Sc3ccccc32)C1 (stereo not given),3.5,-3.2,-14.5,1.5,4.7,0.8
O=C(COC(=O)C1(c2ccc(F)cc2)CCCC1)NCc1ccc2c(c1)OCO2,-5.1,-0.3,61.8*,-4.4,-19.3,-1.2
CCC1CCCCN1C(=O)COc1ccc(F)cc1 (stereo not given),6.7,3.2,14.1,8.7,-4.5,-1.0
COc1ccccc1CN1C[C@@H]2C[C@@H](c3ccc(C)cc3)N3CCC[C@@]23C1=O,-4.6,5.3,-16.7,-4.7,-17.0,1.0
C(=Nn1cnnc1)c1ccc2c(c1)CCC2,6.7,nt,-4.1,-11.4,nt,-1.4
COc1ccc(CN(C(=O)c2ccc(C)cc2)c2cccc(N)c2)cc1,-0.8,-1.5,2.9,0.1,5.1,-0.2
O=C(CNC(=O)c1ccc(Br)o1)Nc1cccc(S(=O)(=O)N2CCOCC2)c1,-2.3,-2.9,-16.7,0.6,-8.5,2.5
Cc1cc(C)cc(Cn2c3ccc(NC(=O)NCCc4cccs4)cc3c(=O)n2C)c1,-0.1,nt,nt,-0.3,nt,nt

# From PubChem BioAssay
